# Sampled rows, rich in hits. Any-hit rate of the full collection: about 2.2%.
# PDI inh: inhibitors of human PDI, primary screen, biochemical, turbidity, single point, plate reader; Protein disulfide-isomerase (Homo sapiens), P07237; PDI insulin aggregation turbidity, A650, 90 min; inhibition, % at 10 µM; hit rate 0.052% among 350,000; AID 588391, 2011;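 active means mean inhibition across replicates of 30% or more, whatever share of single replicates reach that level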
# PvdQ acylase: P. aeruginosa PvdQ acylase inhibitors, primary screen, biochemical, fluorescence, plate reader and imaging, single point; purified PvdQ acylase; inhibition, % at 10 µM; hit rate 0.063% among 340,000; AID 488965, 2010; in the data active means inhibition above about 30%, passing the limit was not always enough;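 further: 0% = vehicle neutral wells and 100% = reference inhibitor wells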
# ERp5 block: inhibitors of ERp5-driven insulin aggregation, primary screen, biochemical, turbidity, absorbance 650 nm, single point; 90 min; Protein disulfide-isomerase A6 (Homo sapiens), Q15084; hit rate 0.05% among 350,000; inhibition, % at 9.99 µM;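 active means mean replicate inhibition above about 25%, with every replicate also reaching it, limit read from the data, passing the limit was not always enough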
# Target sequence (Q15084 whole entry, looked up): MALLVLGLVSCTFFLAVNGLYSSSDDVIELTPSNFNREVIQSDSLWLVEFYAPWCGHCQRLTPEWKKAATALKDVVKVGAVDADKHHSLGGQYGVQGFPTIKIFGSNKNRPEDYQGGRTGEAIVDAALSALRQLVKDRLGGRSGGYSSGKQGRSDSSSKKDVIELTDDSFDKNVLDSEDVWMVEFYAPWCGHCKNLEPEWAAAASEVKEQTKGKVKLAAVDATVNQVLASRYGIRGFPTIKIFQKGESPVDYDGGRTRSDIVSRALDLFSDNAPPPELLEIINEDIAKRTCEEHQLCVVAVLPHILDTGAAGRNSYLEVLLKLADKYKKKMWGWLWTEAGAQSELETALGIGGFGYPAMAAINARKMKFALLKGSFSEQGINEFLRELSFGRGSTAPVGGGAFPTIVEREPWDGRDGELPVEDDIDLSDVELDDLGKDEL
# rRNA inh HTS: reduced GFP signal of wild-type E. coli, primary screen, bacterial rRNA inhibitor project, GFP/RFP fluorescence, OD600, single point; E. coli WT GFP vs humanized-ribosome RFP mutants, 24 h; active compounds read low; DMSO median 0, no signal -100; GFP signal change (wild-type ribosome), % (no concentration beside the values); hit rate 1.6% among 350,000; AID 720706, 2013;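 active means significant combined selectivity score with lowered wild-type GFP, culture density cut under 30%, mutant RFP and density less affected; inactive means any of these conditions unmet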
# Env fusion inh: inhibitors of HIV-1 Env-driven cell-cell fusion, primary screen, HeLa-JRFL effector, CEM21 target cells, luciferase | AID 651610, 2012 | hit rate 1.1% among 360,000 | inhibition, % at 12.3 µM;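 active means mean replicate inhibition score of at least 50 and every replicate individually at or above 50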;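 further: 0% = plate neutral controls and 100% = maraviroc near 300 nM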
# FN deposition inh: inhibitors of fibronectin matrix deposition, primary screen, AH1F cells, Alexa488-fibronectin fluorescence, plate reader. AH1F fibroblasts, overnight. inhibition, % at 12.6 µM. hit rate 0.086% among 350,000;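 active means mean inhibition across replicates of 30% or more, regardless of how many single replicates reach that level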;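 further: positive control wells lacked labelled fibronectin entirely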
#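 Assay system: AH1F fibroblast monolayer, labelled fibronectin deposition. Amount: 10000 cells per well. Also added: labelled fibronectin 24 nM. Compound: single-point pinned compound. Incubation: cell attachment 1 h, compound and FN exposure overnight. Detection: fluorescence after three HBSS washes, excitation 485 nm, emission 525 nm. Read-out: inhibition of fibronectin deposition signal.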
# Active calls of the source: *; ? = inconclusive; / = no result given; [ ] = dose if it differs, or a comment.
SMILES,PDI inh,PvdQ acylase,ERp5 block,rRNA inh HTS,Env fusion inh,FN deposition inh
COc1ccc(NC(=S)NC(NC(=O)/C=C/c2ccccc2)C(Cl)(Cl)Cl)cc1 (stereo unspecified),-1,3,/,/,-14,/
COc1ccc(-c2csc(C(C)(O)c3cccc(OC)c3)n2)cc1 (stereo unspecified),3,/,-8,-44,22,4
CC(C)(C)n1nnnc1C(c1ccc(C(F)(F)F)cc1)N(Cc1ccc(F)cc1)Cc1ccco1 (stereo unspecified),0,-12,/,/,/,/
O=C1c2ccccc2C(c2nnnn2-c2ccc3c(c2)OCCO3)N1CCc1ccccc1F (stereo unspecified),/,/,7,-34*,9,1
Cc1ccc(S(=O)(=O)N2C[C@H]3[C@H]4C(=O)N(Cc5ccccc5)C(=O)[C@H]4CC(=O)[C@H]3[C@@H]2c2ccccc2Cl)cc1,/,/,2,8,60*,-2
COc1ccc(CN(C)C[C@H]2Oc3c(NC(=O)Nc4ccc(C(F)(F)F)cc4)cccc3C(=O)N([C@H](C)CO)C[C@@H]2C)cc1,/,/,-3,/,/,/
Cc1nc2scc(C)n2c(=O)c1S(=O)(=O)Nc1ccc(OC(F)(F)F)cc1,14,-9,4,2,55*,-14
C=CCNC(=S)N/N=C/c1ccc(C)cc1C,3,11,-2,-17*,-30,4
C[C@H](CO)N1C[C@H](C)[C@H](CN(C)C(=O)c2cccc(F)c2)Oc2cc(C#CC3CC3)ccc2S1(=O)=O,/,/,-3,-1,/,/
O=C1CS(=O)(=O)C(c2ccccc2)N1c1cccc(Cl)c1 (stereo unspecified),/,/,0,/,-12[16.7 µM],/
C[C@@H]1CN([C@H](C)CO)S(=O)(=O)c2ccc(C#CC3CC3)cc2O[C@H]1CN(C)C,/,/,2,0,30[16.7 µM],/
O=C(Nc1cc(F)ccc1F)N1CCCCN2[C@H](CO)[C@H](c3ccc(-c4ccncc4)cc3)[C@@H]2C1,/,/,7,-1,/,/
CCCOc1ccccc1OCC(=O)Nc1ccc(S(=O)(=O)N2CCCC2)cc1,-12,-14,-2,-8,6,/
CO[C@H]1CN(C)C(=O)c2ccc(NC(C)=O)cc2OC[C@H](C)N(Cc2cncnc2)C[C@H]1C,/,/,/,1,-8[16.7 µM],16
CC(=O)C1=C(C)N(Cc2ccc(Cl)cc2)C(=S)NC1c1ccccc1 (stereo unspecified),/,/,0,-15,?,-7
COc1cc(C=NNC(=O)c2ccc(NS(=O)(=O)c3cccs3)cc2)cc(Br)c1O,9,-8,1,-31*,0,9
C[C@H]1CN([C@@H](C)CO)C(=O)c2cccc(NS(=O)(=O)c3ccc(Cl)cc3)c2O[C@@H]1CN(C)C(=O)Nc1ccccc1,/,/,-9,-2,/,/
COc1cccc(/C=N/Nc2ccnc(=O)[nH]2)c1O,-2,10,0,8,65*,9
O=C(Nc1ccc(Oc2ccccc2)cc1)C1CCN(c2c3c(nc4ncnn24)CCC3)CC1,-6,-2,/,/,103*,-6
COC(=O)/C=C/c1ccc(-n2ccnc2)cc1,24,-5,3,-30*,-15,-8
CCc1cc(-c2nnn(-c3cc(C(C)C)ccc3C)c2CC)ccc1-c1cn(CCc2c[nH]c3ccccc23)nn1,0,/,3,/,84*,-13
CCOC(=O)c1ccc(NC(=S)N2CCSC2c2c(F)cc(F)cc2F)cc1 (stereo unspecified),-3,5,-3,-28*,11,5
O=C(NNC(=O)c1ccc2ccccc2c1)Nc1ccc(F)cc1,4,-12,26*,1,/,-8
CCCN(C)C[C@H]1OCCCC[C@@H](C)Oc2ccc(NS(C)(=O)=O)cc2C(=O)N([C@@H](C)CO)C[C@H]1C,/,/,0,0,5[16.7 µM],/
C[C@@H]1CN([C@@H](C)CO)C(=O)c2cc(NC(=O)Cc3cn(C)c4ccccc34)ccc2O[C@H]1CN(C)C,/,/,0,1,/,/
SMILES,PDI inh,PvdQ acylase,ERp5 block,rRNA inh HTS,Env fusion inh,FN deposition inh
O=C(c1ccco1)N1CCN(c2nc(C(F)(F)F)nc3c2nnn3Cc2ccccc2)CC1,0,-5,/,/,67*,16
COCC(=O)N(C)C[C@H]1Oc2cc(C#CC(C)(C)O)ccc2S(=O)(=O)N([C@H](C)CO)C[C@H]1C,/,/,73*,4,4[16.7 µM],/
N#Cc1cccc(-c2ccc3c(c2)[C@H]2[C@H](CCN2C(=O)c2ccncc2)[C@H](CO)N3)c1,/,/,/,8,/,-4
Nc1ccc(N2CCOCC2)c(S(=O)(=O)Nc2cc(Cl)ccc2Cl)c1,5,-5,1,-26*,10,10
N=c1c2c3c(sc2ncn1Cc1ccccc1)CCCC3,6,-6,/,/,8,-4
S=C(c1cn(Cc2ccc(Br)cc2)c2ccccc12)N1CCOCC1,1,16,/,/,36,-10
CC1(c2ccccc2)O[C@@H]2C[C@H]3[C@@H]4CCC5=CC(=O)C=C[C@]5(C)[C@@]4(F)[C@@H](O)C[C@]3(C)[C@]2(C(=O)CO)O1 (stereo partly specified),6,-9,8,-22*,-21,-4
C[C@H](C(=O)N(C)C[C@@H]1OCc2ccccc2-c2ccccc2C(=O)N([C@H](C)CO)C[C@@H]1C)c1ccccc1,/,/,/,-1,57*[16.7 µM],-5
COc1ccc(NC(=S)NNC(=S)Nc2cccc(C(F)(F)F)c2)cc1,20,-3,1,-24*,-1,3
CCn1cc(C(=O)OCC(=O)Nc2ccccc2OC(F)F)c(=O)c2ccc(C)nc21,-1,2,-1,-28,-9,0
COc1ccccc1CN1C[C@@H]2C[C@@H](C3=Cc4cc(Cl)ccc4OC3)N3CCC[C@@]23C1=O,2,-2,3,-52,67*,-5
COc1ccc(S(=O)(=O)N(C)C[C@H]2OCCCC[C@H](C)Oc3ccc(NC(=O)c4ccncc4)cc3C(=O)N([C@H](C)CO)C[C@H]2C)cc1,/,/,1,1,-8[16.7 µM],2
O=C(Nc1nc(-c2cccs2)cs1)c1cccc(S(=O)(=O)N2CCCCC2)c1,-6,-7,/,/,69*,7
CCOC(=O)C1CSCCS(=O)(=O)N1Cc1ccc(Br)cc1 (stereo unspecified),/,/,4,-4,-50,-23
Cc1cc(C(=O)COC(=O)c2ccc(O)cc2)c(C)n1-c1ccccc1F,-5,-1,0,-29*,-47,/
COc1ccc(C2C(C(C)=O)=C(O)C(=O)N2c2ccc(C)cc2)cc1 (stereo unspecified),6,-13,0,-24*,2,-3

# Bioassay records: PubChem BioAssay, Broad Institute
